Published values gathered from unrelated publications.
Each line is one published result; the experiments were not run side by side.
Observed: cell growth or viability

The IC50 of `CC(C)(C)c1cnc(CSc2cnc(NC(=O)C3CCN(C(=O)CCCCCCCN4Cc5cc6c(cc5C4)C(=O)N(C4CCC(=O)NC4=O)C6=O)CC3)s2)o1` (stereo not shown) is reported as 0.0853 µM (MES-SA; MTT).
For `CCc1oc2cc(S(=O)(=O)Nc3ccc(S(=O)(=O)Nc4nccs4)cc3)ccc2c1C(=O)c1cc(Br)c(O)c(Br)c1`, the IC50 was 146 µM (human Skin fibroblast; MTT; 96 h).
The IC50 of `CONC(=O)c1cccc2c1cc(C)n2-c1nc2c(c(NCc3ccccc3)n1)CCCN2` is reported as 0.4 µM (MOLM16; 72 h).
For `COc1cccc2c1C(=O)c1c(O)c3c(c(O)c1C2=O)C[C@@](O)(C(=O)CO)C[C@@H]3O[C@H]1C[C@H](N)[C@H](O)[C@H](C)O1`, the IC50 was over 100 µM (human Skin fibroblast; MTT; 24 h).
`NC(=O)C1CN(C(=O)CCl)c2ccccc2O1` (stereo not shown) has an IC50 of 17.5 µM (BT-474; fluorescence; 5 days).
`COC(=O)c1cc(C(C)=NNc2nc(-c3ccc(C)cc3)cs2)ccc1O` has an IC50 of 10.2 µM (human Skin fibroblast; MTT; 96 h).
The IC50 of `COc1cc([C@@H]2c3cc4c(cc3[C@@H](O[C@@H]3O[C@@H]5CO[C@@H](C)O[C@H]5[C@H](O)[C@H]3O)[C@H]3COC(=O)[C@H]23)OCO4)cc(OC)c1O` is reported as 2.7 µM (SK-HEP1; SRB; 72 h).
With `CO[C@H]1[C@H](O[C@H]([C@H]2O[C@@H](n3ccc(=O)[nH]c3=O)[C@H](O)[C@@H]2O)[C@H](NCCCNC(=O)[C@@H](NC(=O)[C@@H](NC(=O)N[C@H](C(=O)O)C(C)C)[C@@H]2CCN=C(N)N2)[C@@H](O)C(C)C)C(=O)O)O[C@H](CN)[C@H]1O` the IC50 was over 35 µM (BT-474; WST-1).
`C[C@H](Nc1ccc2c(c1)OCCn1cc(N3C(=O)OC[C@H]3C(F)F)nc1-2)C(N)=O` has an EC50 of 0.149 µM (NCI-H1563; ATP luminescence; 5 days).
The IC50 of `CO[C@H]1[C@H](O[C@H]([C@H]2O[C@@H](n3ccc(=O)[nH]c3=O)[C@H](O)[C@@H]2O)[C@H](NCCCNC(=O)[C@@H](NC(=O)[C@@H](NC(=O)N[C@H](C(=O)O)C(C)C)[C@@H]2CCN=C(N)N2)[C@@H](OC(=O)CCCCCCCCCCCCN(O)C(=N)N)C(C)C)C(=O)O)O[C@H](CN)[C@H]1O` is reported as 0.85 µM (BT-474; WST-1).
The IC50 of `Cc1cc2c(C(=O)O)cccc2n1-c1nc2c(c(NCc3ccccc3)n1)CCCN2` is reported as 0.7 µM (MOLM16; 72 h).
`C[C@H]1[C@H](C)CC[C@]2(C(=O)O)CC[C@]3(C)C(=CC[C@@H]4[C@@]5(C)CC[C@H](O)C(C)(C)[C@@H]5CC[C@]43C)[C@H]12` gave an IC50 of 32.3 µM (human Skin fibroblast; MTT; 24 h).
`Cc1nc(NC(=O)N2CCC[C@H]2C(N)=O)sc1-c1ccnc(C(C)(C)C(F)(F)F)c1` has an EC50 of 7.42 µM (NCI-H1563; ATP luminescence; 5 days).
